{"source": "ChEMBL document CHEMBL4376814", "about": "“Novel cyclin-dependent kinase 9 (CDK9) inhibitor with suppression of cancer stemness activity against non-small-cell lung cancer” (Eur J Med Chem, 2019)", "key": {"[1]": {"target": "Tyrosine-protein kinase Lck (Homo sapiens) (UniProt P06239)", "assay": "Inhibition of recombinant full-length human LCK at 1 uM using Cdc2 peptide as substrate measured after 40 mins in presence of [gamma33P]ATP by scintillation counting method relative to control"}, "NCI-H1299 [2]": {"system": "NCI-H1299", "assay": "Induction of apoptosis in human H1299 cells assessed as necrotic cells at 1 uM after 48 hrs by AnnexinV-FITC/PI staining-based flow cytometric analysis (reference value: 0.9%)", "format": "functional"}, "A549 [3]": {"system": "A549", "assay": "Induction of apoptosis in human A549 cells assessed as viable cells at 1 uM after 48 hrs by AnnexinV-FITC/PI staining-based flow cytometric analysis (reference value: 88.8%)", "format": "functional", "details": "A549, 48 h, read-out: Activity"}, "[4]": {"target": "Serine/threonine-protein kinase ULK3 (Homo sapiens) (UniProt Q6PHR2)", "assay": "Inhibition of recombinant full-length human ULK3 at 1 uM using casein as substrate measured after 40 mins in presence of [gamma33P]ATP by scintillation counting method relative to control"}, "[5]": {"target": "Dual specificity protein kinase CLK1 (Homo sapiens) (UniProt P49759)", "sequence (P49759 whole entry, looked up)": "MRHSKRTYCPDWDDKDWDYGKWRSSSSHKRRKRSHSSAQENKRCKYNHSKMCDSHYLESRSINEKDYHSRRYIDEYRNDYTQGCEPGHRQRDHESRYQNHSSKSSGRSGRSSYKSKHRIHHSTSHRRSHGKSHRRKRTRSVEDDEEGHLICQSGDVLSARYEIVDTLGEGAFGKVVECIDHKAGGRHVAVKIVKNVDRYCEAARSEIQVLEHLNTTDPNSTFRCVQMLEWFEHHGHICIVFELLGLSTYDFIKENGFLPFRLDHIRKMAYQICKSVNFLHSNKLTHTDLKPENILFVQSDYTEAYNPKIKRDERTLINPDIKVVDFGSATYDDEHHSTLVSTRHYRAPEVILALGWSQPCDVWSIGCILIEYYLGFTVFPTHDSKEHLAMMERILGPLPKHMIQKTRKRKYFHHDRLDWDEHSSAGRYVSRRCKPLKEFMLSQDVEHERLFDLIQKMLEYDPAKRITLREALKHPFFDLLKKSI", "assay": "Inhibition of recombinant human CLK1 (130 to end residues) at 1 uM using ERMRPRKRQGSVRRRV as substrate measured after 40 mins in presence of [gamma33P]ATP by scintillation counting method relative to control"}, "A549 [6]": {"system": "A549", "assay": "Induction of apoptosis in human A549 cells assessed as necrotic cells at 0.25 uM after 48 hrs by AnnexinV-FITC/PI staining-based flow cytometric analysis (reference value: 0.664%)", "format": "functional"}, "[7]": {"target": "Dual specificity tyrosine-phosphorylation-regulated kinase 2 (Homo sapiens) (UniProt Q92630)", "assay": "Inhibition of recombinant full-length human DYRK2 at 1 uM using casein as substrate measured after 40 mins in presence of [gamma33P]ATP by scintillation counting method relative to control"}, "Homo sapiens [8]": {"species": "Homo sapiens", "assay": "Inhibition of recombinant full-length human ATRIP/ATR M211T mutant at 1 uM using GST-cMyc-p53 as substrate measured after 40 mins by fluorescence assay relative to control"}, "[9]": {"target": "CDK4/Cyclin D3 (Homo sapiens) (UniProt P11802+P30281)", "assay": "Inhibition of recombinant full-length human CDK4/cyclinD3 at 500 nM using Rb fragment as substrate measured after 40 mins in presence of [gamma33P]ATP by scintillation counting method relative to control", "format": "protein-complex assay", "procedure,_shortened": "(§1)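 Percent inhibition of kinase activity at a single compound concentration, measured by the outsourced Eurofins KinaseProfiler panel. Values are the mean of two independent experiments.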"}, "NCI-H1299 [10]": {"system": "NCI-H1299", "assay": "Induction of apoptosis in human H1299 cells assessed as necrotic cells at 0.25 uM after 48 hrs by AnnexinV-FITC/PI staining-based flow cytometric analysis (reference value: 0.9%)", "format": "functional"}, "[11]": {"target": "Cyclin-dependent kinase-like 1 (Homo sapiens) (UniProt Q00532)", "sequence (Q00532 whole entry, the tested form may be a part)": "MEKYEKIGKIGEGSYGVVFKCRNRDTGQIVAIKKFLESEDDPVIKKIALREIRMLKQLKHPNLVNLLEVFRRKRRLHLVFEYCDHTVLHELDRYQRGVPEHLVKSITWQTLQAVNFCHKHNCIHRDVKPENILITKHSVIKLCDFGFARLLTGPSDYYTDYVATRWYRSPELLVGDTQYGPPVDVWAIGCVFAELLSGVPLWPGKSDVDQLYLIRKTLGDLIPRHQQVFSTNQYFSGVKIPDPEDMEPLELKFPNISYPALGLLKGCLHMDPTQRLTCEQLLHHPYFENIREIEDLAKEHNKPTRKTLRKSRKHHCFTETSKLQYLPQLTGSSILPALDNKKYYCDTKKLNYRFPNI", "assay": "Inhibition of recombinant human CDKL1 (1 to 303 residues) at 1 uM using RRRFRPASPLRGP as substrate measured after 120 mins in presence of [gamma33P]ATP by scintillation counting method relative to control"}, "[12]": {"system": "Discoidin domain-containing receptor 2 (Homo sapiens), Q16832 [UNDEFINED MUTATION]", "sequence (Q16832 whole entry, looked up, stated change not applied, the tested form may be a part)": "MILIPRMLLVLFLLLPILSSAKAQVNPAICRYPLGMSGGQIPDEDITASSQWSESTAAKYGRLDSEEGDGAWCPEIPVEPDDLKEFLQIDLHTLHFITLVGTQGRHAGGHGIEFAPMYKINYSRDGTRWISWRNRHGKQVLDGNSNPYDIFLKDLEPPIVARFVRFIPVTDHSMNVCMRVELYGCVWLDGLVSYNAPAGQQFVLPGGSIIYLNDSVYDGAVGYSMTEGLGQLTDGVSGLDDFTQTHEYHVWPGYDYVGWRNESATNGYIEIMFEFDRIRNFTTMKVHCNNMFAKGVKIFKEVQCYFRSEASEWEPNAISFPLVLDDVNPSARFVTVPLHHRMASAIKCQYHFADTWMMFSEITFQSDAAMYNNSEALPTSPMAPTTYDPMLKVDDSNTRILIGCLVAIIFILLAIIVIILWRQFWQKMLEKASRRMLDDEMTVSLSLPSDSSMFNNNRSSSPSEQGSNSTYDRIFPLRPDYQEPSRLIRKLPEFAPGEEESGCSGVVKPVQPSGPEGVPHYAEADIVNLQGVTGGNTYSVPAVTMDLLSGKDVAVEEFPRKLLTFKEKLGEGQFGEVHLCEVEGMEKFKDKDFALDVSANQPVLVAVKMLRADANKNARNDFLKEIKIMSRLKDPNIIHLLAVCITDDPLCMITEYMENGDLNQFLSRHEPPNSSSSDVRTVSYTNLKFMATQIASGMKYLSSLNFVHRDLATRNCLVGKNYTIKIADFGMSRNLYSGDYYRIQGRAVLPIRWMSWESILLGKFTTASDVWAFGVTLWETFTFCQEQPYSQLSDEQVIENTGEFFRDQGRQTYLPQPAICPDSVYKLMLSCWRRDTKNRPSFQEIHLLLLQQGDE", "assay": "Inhibition of recombinant human DDR2 S642A mutant (467 to end residues) at 1 uM using KKSRGDYMTMQIG as substrate measured after 40 mins in presence of [gamma33P]ATP by scintillation counting method relative to control"}, "NCI-H1299 [13]": {"system": "NCI-H1299", "assay": "Downregulation of KLF4 in human H1299 cells at 0.25 to 1 uM by Western blot analysis", "format": "functional, cell-based"}, "[14]": {"target": "Tyrosine-protein kinase CSK (Homo sapiens) (UniProt P41240)", "assay": "Inhibition of recombinant full-length human CSK at 1 uM using poly(Glu, Tyr) 4:1 as substrate measured after 40 mins in presence of [gamma33P]ATP by scintillation counting method relative to control", "procedure,_shortened": "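Single-point inhibition at 1 µM was measured in the Eurofins KinaseProfiler panel. Values are the mean of two independent experiments.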"}, "[15]": {"target": "Serine/threonine-protein kinase PAK 3 (Homo sapiens) (UniProt O75914)", "assay": "Inhibition of recombinant full-length human PAK3 at 1 uM using RRRLSFAEPG as substrate measured after 40 mins in presence of [gamma33P]ATP by scintillation counting method relative to control"}, "NCI-H1299 [16]": {"system": "NCI-H1299", "assay": "Antitumour activity against human H1299 cells xenografted in Balb/c mouse assessed as effect on cyclin T1 level at 20 to 80 mg/kg, po administered for 3 weeks by immunohistochemistry"}, "[17]": {"assay": "Intrinsic clearance in Beagle dog liver microsomes at 2 uM in presence of NADPH measured up to 1 hr by HPLC analysis", "format": "ADME, Canis lupus familiaris, Microsome"}, "NCI-H1299 [18]": {"system": "NCI-H1299", "assay": "Induction of apoptosis in human H1299 cells assessed as viable cells at 1 uM after 48 hrs by AnnexinV-FITC/PI staining-based flow cytometric analysis (reference value: 97.1%)", "format": "functional", "details": "NCI-H1299, 48 h, read-out: Activity"}, "[19]": {"target": "Tyrosine-protein kinase Yes (Homo sapiens) (UniProt P07947)", "sequence (P07947 2-543 limits assumed)": "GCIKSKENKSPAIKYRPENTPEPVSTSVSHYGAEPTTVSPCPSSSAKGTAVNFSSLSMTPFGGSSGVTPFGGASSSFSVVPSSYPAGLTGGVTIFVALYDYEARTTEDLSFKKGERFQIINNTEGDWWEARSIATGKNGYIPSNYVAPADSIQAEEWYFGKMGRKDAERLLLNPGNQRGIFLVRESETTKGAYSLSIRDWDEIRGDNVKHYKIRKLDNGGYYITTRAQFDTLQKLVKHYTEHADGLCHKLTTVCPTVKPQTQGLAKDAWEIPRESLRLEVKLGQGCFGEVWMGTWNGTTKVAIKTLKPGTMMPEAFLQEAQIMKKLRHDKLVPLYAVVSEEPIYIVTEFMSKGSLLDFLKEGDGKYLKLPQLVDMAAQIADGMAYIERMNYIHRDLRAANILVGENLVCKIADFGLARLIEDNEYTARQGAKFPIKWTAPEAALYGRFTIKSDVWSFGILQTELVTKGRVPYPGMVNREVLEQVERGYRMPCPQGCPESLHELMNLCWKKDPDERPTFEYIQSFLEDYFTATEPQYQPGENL", "assay": "Inhibition of recombinant full-length human YES at 1 uM using poly(Glu, Tyr) 4:1 as substrate measured after 40 mins in presence of [gamma33P]ATP by scintillation counting method relative to control"}, "NCI-H1299 [20]": {"system": "NCI-H1299", "assay": "Induction of apoptosis in human H1299 cells assessed as late apoptotic cells at 0.25 uM after 48 hrs by AnnexinV-FITC/PI staining-based flow cytometric analysis (reference value: 1.77%)", "format": "functional"}, "Homo sapiens [21]": {"species": "Homo sapiens", "assay": "Inhibition of recombinant human MARK1 V16E/T20S double mutant (2 to end residues) at 1 uM using KKKVSRSGLYRSPSMPENLNRPR as substrate measured after 40 mins in presence of [gamma33P]ATP by scintillation counting method relative to control"}, "[22]": {"target": "Serine/threonine-protein kinase 26 (Homo sapiens) (UniProt Q9P289)", "assay": "Inhibition of recombinant human MST4 (4 to 304 residues) at 1 uM using RLGRDKYKTLRQIRQ as substrate measured after 40 mins in presence of [gamma33P]ATP by scintillation counting method relative to control"}, "[23]": {"target": "Mitogen-activated protein kinase kinase kinase 11 (Homo sapiens) (UniProt Q16584)", "sequence (Q16584 whole entry, looked up)": "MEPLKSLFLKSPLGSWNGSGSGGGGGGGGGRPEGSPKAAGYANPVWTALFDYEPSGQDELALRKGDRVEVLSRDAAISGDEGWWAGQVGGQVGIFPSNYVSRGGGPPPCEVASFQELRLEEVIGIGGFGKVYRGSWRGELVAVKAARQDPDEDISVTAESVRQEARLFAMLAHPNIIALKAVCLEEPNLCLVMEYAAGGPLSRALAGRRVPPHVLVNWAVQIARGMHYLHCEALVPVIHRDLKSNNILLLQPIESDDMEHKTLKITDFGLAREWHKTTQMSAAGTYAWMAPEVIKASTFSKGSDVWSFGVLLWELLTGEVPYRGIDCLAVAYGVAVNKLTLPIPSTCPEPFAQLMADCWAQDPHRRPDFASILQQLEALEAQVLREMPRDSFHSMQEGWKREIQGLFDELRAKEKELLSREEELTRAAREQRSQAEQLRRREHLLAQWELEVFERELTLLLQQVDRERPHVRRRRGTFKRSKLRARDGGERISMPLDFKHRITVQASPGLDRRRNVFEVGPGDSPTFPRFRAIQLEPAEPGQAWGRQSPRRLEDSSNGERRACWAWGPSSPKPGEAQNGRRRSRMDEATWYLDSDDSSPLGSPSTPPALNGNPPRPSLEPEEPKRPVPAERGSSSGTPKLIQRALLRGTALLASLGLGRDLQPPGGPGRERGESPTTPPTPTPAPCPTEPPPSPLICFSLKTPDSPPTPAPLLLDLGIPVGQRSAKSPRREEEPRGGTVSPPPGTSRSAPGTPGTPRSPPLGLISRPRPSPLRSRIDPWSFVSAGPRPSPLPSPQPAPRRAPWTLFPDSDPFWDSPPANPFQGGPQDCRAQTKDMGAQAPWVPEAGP", "assay": "Inhibition of human MLK3 at 1 uM by radiometric method relative to control", "procedure,_shortened": "as §1"}, "[24]": {"target": "Phosphatidylinositol 4-phosphate 5-kinase type-1 alpha (Homo sapiens) (UniProt Q99755)", "sequence (Q99755 whole entry)": "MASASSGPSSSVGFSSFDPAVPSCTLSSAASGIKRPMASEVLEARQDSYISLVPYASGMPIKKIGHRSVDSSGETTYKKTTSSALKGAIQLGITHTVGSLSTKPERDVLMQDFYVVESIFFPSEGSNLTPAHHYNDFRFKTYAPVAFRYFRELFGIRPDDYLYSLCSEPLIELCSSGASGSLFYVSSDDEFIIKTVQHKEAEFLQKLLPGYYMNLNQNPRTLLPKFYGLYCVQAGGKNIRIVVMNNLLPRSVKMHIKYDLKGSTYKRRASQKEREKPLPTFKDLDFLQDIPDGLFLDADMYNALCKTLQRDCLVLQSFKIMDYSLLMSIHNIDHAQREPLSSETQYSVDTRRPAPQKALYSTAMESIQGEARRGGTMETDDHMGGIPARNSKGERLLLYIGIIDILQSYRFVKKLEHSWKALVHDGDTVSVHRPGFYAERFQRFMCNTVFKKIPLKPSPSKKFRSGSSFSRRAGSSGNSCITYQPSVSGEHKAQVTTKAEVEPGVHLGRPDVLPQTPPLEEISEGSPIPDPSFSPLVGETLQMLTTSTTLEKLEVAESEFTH", "assay": "Inhibition of recombinant full-length human PIP5K1alpha at 1 uM using phosphatidylinositol 4-phosphate as substrate measured after 40 mins by HTRF assay relative to control"}, "[25]": {"target": "Serine/threonine-protein kinase tousled-like 1 (Homo sapiens) (UniProt Q9UKI8)", "sequence (Q9UKI8 whole entry)": "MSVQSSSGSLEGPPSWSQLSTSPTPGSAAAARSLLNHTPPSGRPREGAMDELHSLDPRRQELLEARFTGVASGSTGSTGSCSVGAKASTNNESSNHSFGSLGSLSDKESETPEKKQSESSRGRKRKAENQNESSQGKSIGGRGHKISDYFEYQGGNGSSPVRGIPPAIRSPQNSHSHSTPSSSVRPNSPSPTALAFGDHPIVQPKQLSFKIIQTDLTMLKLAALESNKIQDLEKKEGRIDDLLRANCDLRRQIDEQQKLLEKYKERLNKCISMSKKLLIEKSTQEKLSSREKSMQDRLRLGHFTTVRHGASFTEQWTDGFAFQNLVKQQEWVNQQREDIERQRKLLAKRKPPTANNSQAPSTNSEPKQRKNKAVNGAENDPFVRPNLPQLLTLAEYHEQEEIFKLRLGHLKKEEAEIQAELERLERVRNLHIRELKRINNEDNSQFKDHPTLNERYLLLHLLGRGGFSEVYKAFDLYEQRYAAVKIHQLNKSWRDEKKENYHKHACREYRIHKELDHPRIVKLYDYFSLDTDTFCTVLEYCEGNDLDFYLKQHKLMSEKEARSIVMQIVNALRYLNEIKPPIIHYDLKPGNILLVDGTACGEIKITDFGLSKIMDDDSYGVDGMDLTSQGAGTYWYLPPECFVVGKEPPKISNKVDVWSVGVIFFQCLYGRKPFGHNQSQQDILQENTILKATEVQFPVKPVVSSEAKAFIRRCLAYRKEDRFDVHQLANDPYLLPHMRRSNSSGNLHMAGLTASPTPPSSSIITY", "assay": "Inhibition of recombinant full-length human TLK1 at 1 uM using casein as substrate measured after 40 mins in presence of [gamma33P]ATP by scintillation counting method relative to control"}, "[26]": {"target": "Aurora kinase B (Homo sapiens) (UniProt Q96GD4)", "sequence (Q96GD4 whole entry)": "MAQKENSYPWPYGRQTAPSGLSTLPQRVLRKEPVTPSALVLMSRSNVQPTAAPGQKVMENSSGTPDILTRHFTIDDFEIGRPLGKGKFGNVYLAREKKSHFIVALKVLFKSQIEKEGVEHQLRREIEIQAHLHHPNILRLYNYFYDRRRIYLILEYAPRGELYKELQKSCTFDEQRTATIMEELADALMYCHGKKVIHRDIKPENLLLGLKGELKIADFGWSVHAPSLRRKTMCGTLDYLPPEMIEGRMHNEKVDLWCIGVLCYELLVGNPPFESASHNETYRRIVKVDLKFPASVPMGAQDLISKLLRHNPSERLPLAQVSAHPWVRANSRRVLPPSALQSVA", "assay": "Inhibition of recombinant full-length human AURKB at 1 uM using AKRRRLSSLRA as substrate measured after 40 mins in presence of [gamma33P]ATP by scintillation counting method relative to control"}}, "note": "The source made the active and inactive calls. The calls are words filed in the database; no cut-off is given here."}
{"smiles": "CN(C)C(=O)c1cc2cnc(Nc3ccc(NC(=O)CCCCCCCN=C=S)cc3)nc2n1C1CCCC1", "values": [{"measurement": "inhibition", "setting": "[1]", "value": 33, "unit": "%"}, {"measurement": "Activity", "setting": "NCI-H1299 [2]", "value": 3.64, "unit": "%"}, {"measurement": "viability at 1 µM", "setting": "A549 [3]", "value": 74.8, "unit": "%"}, {"measurement": "inhibition", "setting": "[4]", "value": 9, "unit": "%"}, {"measurement": "inhibition", "setting": "[5]", "value": 14, "unit": "%"}, {"measurement": "Activity", "setting": "A549 [6]", "value": 5.83, "unit": "%"}, {"measurement": "inhibition", "setting": "[7]", "value": -1, "unit": "%"}, {"measurement": "inhibition", "setting": "Homo sapiens [8]", "value": -4, "unit": "%"}, {"measurement": "inhibition", "setting": "[9]", "value": 75, "unit": "%"}, {"measurement": "Activity", "setting": "NCI-H1299 [10]", "value": 0.669, "unit": "%"}, {"measurement": "inhibition", "setting": "[11]", "value": 17, "unit": "%"}, {"measurement": "inhibition", "setting": "[12]", "value": 17, "unit": "%"}, {"measurement": "Activity", "setting": "NCI-H1299 [13]", "value": "Active"}, {"measurement": "inhibition", "setting": "[14]", "value": 1, "unit": "%"}, {"measurement": "inhibition", "setting": "[15]", "value": 2, "unit": "%"}, {"measurement": "Activity", "setting": "NCI-H1299 [16]", "value": "inactive"}, {"measurement": "CLH", "setting": "[17]", "value": 87, "unit": "µL/min/mg"}, {"measurement": "viability at 1 µM", "setting": "NCI-H1299 [18]", "value": 89.6, "unit": "%"}, {"measurement": "inhibition", "setting": "[19]", "value": 61, "unit": "%"}, {"measurement": "Activity", "setting": "NCI-H1299 [20]", "value": 2.24, "unit": "%"}, {"measurement": "inhibition", "setting": "Homo sapiens [21]", "value": 59, "unit": "%"}, {"measurement": "inhibition", "setting": "[22]", "value": 6, "unit": "%"}, {"measurement": "inhibition", "setting": "[23]", "value": 90, "unit": "%"}, {"measurement": "inhibition", "setting": "[24]", "value": 30, "unit": "%"}, {"measurement": "inhibition", "setting": "[25]", "value": 7, "unit": "%"}, {"measurement": "inhibition", "setting": "[26]", "value": 99, "unit": "%"}]}
